Our source for the cytotoxicity values is ChEMBL document CHEMBL4513216, “Probing the Open Global Health Chemical Diversity Library for Multistage-Active Starting Points for Next-Generation Antimalarials” (ACS Infect Dis, 2020).

A short description of the data set: Toxicity liver stage against HepG2, at 10uM. The note with it: human, HepG2-A16-CD81EGFP cells; read-out: INHIBITION
Set-up: test concentration 10 uM, cell line HepG2-A16-CD81EGFP. The data set is classed as cell-based. Put shortly: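 Uninfected HepG2-A16-CD81EGFP cells, 3 × 10^3 per well, 1536-well, plated on prespotted compound at 10 μM final, parasite-free screening media added to match infected plates; puromycin 10 μM positive, DMSO 0.5% negative; run in parallel with 48 h PbLuc assay at 37 °C, 5% CO2; viability by CellTiter-Glo luminescence, normalized to controls.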
Consider `COCC1c2nnn(CC3CC3)c2CCN1C(=O)c1ccncn1` (configuration not stated), for which the cytotoxicity at 10 µM is -132%.

Take `CC1=N[C@@]2(CC[C@@H]3CN(Cc4ccccc4F)C[C@@H]32)C(=O)N1C`: the cytotoxicity at 10 µM came out at 3.76%.

On to `Cc1ccc(C(=O)N2CCC3(CC2)CC(c2ccccc2)C(=O)N3)o1` (configuration not stated), for which the cytotoxicity at 10 µM is 11.1%.

For the compound `c1ccc(N2CCOCC3(CCCN(c4nccs4)C3)C2)nc1` (configuration not stated), the cytotoxicity at 10 µM was -104%.

Turning to `Cc1cnc(C(=O)N2CC[C@H]3C[C@@H](c4nc(C)cs4)O[C@@H]3C2)cn1`, the cytotoxicity at 10 µM stood at 9.32%.

For `O=c1[nH]nc2nc(N3CCCC3)ccn12`, the cytotoxicity at 10 µM is -6.07%.

With `CCNS(=O)(=O)c1cnccc1N1CCN(CCO)CC1`, the cytotoxicity at 10 µM is 3.6%.

Take `O=c1c2cnc(N3CCCCC3)nc2ccn1-c1ccccc1`: the cytotoxicity at 10 µM is -10.1%.

Regarding `O=C(NCc1cccnc1)C1=NOC2(CCN(S(=O)(=O)C3CC3)C2)C1` (configuration not stated), the cytotoxicity at 10 µM was -7.36%.

As for `CN(C)S(=O)(=O)N1CC[C@@H]2CN(Cc3cnn(C)c3)C[C@@H]2C1`, the cytotoxicity at 10 µM was 13.5%.

Turning to `Cc1ccc(Cn2cc(Br)c(NS(C)(=O)=O)n2)cc1`, the cytotoxicity at 10 µM is 0.22%.

In the case of `CCCn1c(SCC(N)=O)nnc1-c1csc2c1CCCC2`, the cytotoxicity at 10 µM was -1.42%.

For `Cc1nn(C)c2c(N(C)Cc3ccco3)nc(C3CC3)nc12`, the cytotoxicity at 10 µM amounted to 1.58%.

Consider `CCn1ccc(NS(=O)(=O)c2cccc(COC)c2)n1`, for which the cytotoxicity at 10 µM was -5.41%.

As for `N#Cc1cn[nH]c1NCc1cc(I)cc(I)c1O`, the cytotoxicity at 10 µM was 1.11%.

As for `O=C(c1cc2cccc(F)c2[nH]1)N1C[C@@H](O)[C@H](N2CCCC2)C1`, the cytotoxicity at 10 µM was 0.152%.

In the case of `FC(F)(F)c1cc(C2CCCN(c3cnccn3)C2)n2ccnc2n1` (configuration not stated), the cytotoxicity at 10 µM was found to be 6.39%.

In the case of `CCC(O)Cn1nc(-c2ccc(C(=O)O)cc2)cc1-c1cccc(F)c1` (configuration not stated), the cytotoxicity at 10 µM amounted to 8.17%.

Turning to `Cc1ncc(CN2CCOC(c3ccc(-c4cc[nH]n4)cn3)C2)s1` (configuration not stated), the cytotoxicity at 10 µM is -16.5%.

Consider `CN1CCC(c2cncc(-c3cccc(Cl)c3)n2)CC1`, for which the cytotoxicity at 10 µM was -20.8%.

With `O=C(c1ccccn1)N1CCC(c2nc(O)cc(-c3ccncc3)n2)C1` (configuration not stated), the cytotoxicity at 10 µM is -4.7%.

Regarding `Cc1ccccc1-c1cncc(C2CCN(Cc3ccccn3)CC2)n1`, the cytotoxicity at 10 µM is -22.2%.

With `CC1CCN(S(=O)(=O)N2CCC(Oc3cnccn3)CC2)CC1`, the cytotoxicity at 10 µM was -2.76%.

With `CN(C)Cc1ccnc(C2CCCN2Cc2cc3ccccc3s2)n1` (configuration not stated), the cytotoxicity at 10 µM worked out at 20.2%.

`O=C(Nc1cccnc1N1CCSCC1)c1cc2c(s1)CCCCC2`: the cytotoxicity at 10 µM is -3.25%.

Consider `CN(Cc1cccc(OC(F)(F)F)c1)C(=O)Cc1ccon1`, for which the cytotoxicity at 10 µM was -9.61%.

For the compound `COCC(O)CN1CCC(NC(=O)c2ccccc2Cl)CC1` (configuration not stated), the cytotoxicity at 10 µM was -4.87%.

On to `O=C(Nc1cccc(N2CCCC2)c1)N[C@H](CCO)c1ccccc1`, for which the cytotoxicity at 10 µM was -4.52%.

With `CN(Cc1cccs1)Cc1nnsc1Cl`, the cytotoxicity at 10 µM is -5.65%.

Regarding `CCc1noc(CNc2cc3c(cc2Cl)OCCCO3)n1`, the cytotoxicity at 10 µM is -1.98%.

`CS(=O)(=O)CCCNc1cccc(COC2CCCCC2)c1`: the cytotoxicity at 10 µM was determined as 9.5%.

For `COc1ccccc1CNC(=O)C(C)N1CC(n2cc(C)cn2)C1` (configuration not stated), the cytotoxicity at 10 µM worked out at 6.15%.

As to `CCOC(=O)NC(CNC(=O)c1cn(C)cn1)CC(C)C` (configuration not stated), the cytotoxicity at 10 µM is -5.35%.

With `CC1CCCN(C(=O)Nc2cccc(CN3CCOC3=O)c2)C1` (configuration not stated), the cytotoxicity at 10 µM is 18.3%.

As to `COCC(=O)NCCCn1nc2ccccn2c1=O`, the cytotoxicity at 10 µM was found to be 11.8%.

For `NC(=O)c1ccc(CN2CCC(N3CCCCC3)CC2)cc1`, the cytotoxicity at 10 µM is -7.55%.

With `[O-][S+](Cc1c(F)cccc1Cl)Cc1nnnn1C1CC1` (configuration not stated), the cytotoxicity at 10 µM was found to be 0.0902%.

On to `CN(C)S(=O)(=O)c1cccc(NC(=O)Cc2ccon2)c1`, for which the cytotoxicity at 10 µM is 9.48%.

With `CCOc1cc(C(=O)N2CC=C(c3ccc(O)cc3)CC2)ccn1`, the cytotoxicity at 10 µM is -4.89%.

On to `Cc1nc(C2CCCN(c3ncc(Br)cn3)C2)no1` (configuration not stated), for which the cytotoxicity at 10 µM is -0.598%.

Regarding `C[C@@H]1CN(C(=O)Nc2cccc(OC(F)F)c2)CC(C(N)=O)O1` (some centres not stated), the cytotoxicity at 10 µM turned out to be 5.52%.

`Cc1cc(C(=O)Nc2nnn[nH]2)ccc1I`: the cytotoxicity at 10 µM was -2.08%.

`O=S(=O)(CCNCCn1cccn1)c1ccccc1`: the cytotoxicity at 10 µM is 11.5%.

`Cc1nc(C2CN(Cc3ccccc3C)CCO2)no1` (configuration not stated): the cytotoxicity at 10 µM was -1.51%.

In the case of `CCCN(CCN(C)C)C(=O)Cc1cn2ccsc2n1`, the cytotoxicity at 10 µM is 0.27%.

Turning to `Cc1noc(C)c1CN1CCN(C(=O)Cn2cncn2)CC1`, the cytotoxicity at 10 µM was -3.52%.

In the case of `Cc1nc(NC(=O)CN2CCc3c(nc(C(C)C)n3C)C2)sc1C`, the cytotoxicity at 10 µM was -9.52%.

As for `Cn1cc(CC2CCN(C(=O)NCc3cn4ccsc4n3)C2)cn1` (configuration not stated), the cytotoxicity at 10 µM was -5.57%.

In the case of `COC[C@@]12CCC[C@@H]1CN(C(=O)COc1ccccc1OC)C2`, the cytotoxicity at 10 µM is -106%.

Take `O=C(NCCn1cccc1)C1CCN(C2CCCCC2)CC1`: the cytotoxicity at 10 µM is -0.467%.

As to `Cc1nc2c(c(=O)n1C)CCN(Cc1cc3cc[nH]c3cn1)CC2`, the cytotoxicity at 10 µM was -9.56%.

For `CCC[C@@H]1CN(Cc2ccccc2OC(F)(F)F)C[C@H]1NC(C)=O`, the cytotoxicity at 10 µM worked out at 5.5%.

As to `CC(=O)c1cccc(CN2CCCC23CCN(c2ccccn2)CC3)c1`, the cytotoxicity at 10 µM was -15.4%.

On to `CNC(=O)c1cc(NC(=O)NCC2CCS(=O)(=O)C2)ccc1OC` (configuration not stated), for which the cytotoxicity at 10 µM worked out at 9.57%.

With `O=C(c1ccc(S(=O)(=O)NCc2ccncc2)cc1)N1CCNCC1`, the cytotoxicity at 10 µM stood at 2.3%.

For `CC(=O)NCCNCc1cn(CCN2CCSCC2)nc1C`, the cytotoxicity at 10 µM worked out at 0.95%.

`CC(=O)NCCC1CCCCN1C(=O)c1cccc(CCC(C)(C)O)c1` (configuration not stated): the cytotoxicity at 10 µM was determined as 4.13%.

As for `Cc1nc(C(=O)N2CCC3(CC2)CC(=O)N(CC2CCCO2)C3)cs1` (configuration not stated), the cytotoxicity at 10 µM was determined as 2.34%.

As to `O=C(c1nc(=O)[nH]c2ccccc12)N1CCCC2(CCNC2)C1` (configuration not stated), the cytotoxicity at 10 µM was -3.64%.

Regarding `CCCC1COCCN1Cc1ccc(C(=O)O)cc1` (configuration not stated), the cytotoxicity at 10 µM was -139%.

With `Cc1noc(CN(C)C(=O)CCn2cnc3ccccc32)n1`, the cytotoxicity at 10 µM was 10.1%.

As to `Cc1ccsc1CN(Cc1ccccn1)CC(O)CO` (configuration not stated), the cytotoxicity at 10 µM was 0.773%.

For `N#Cc1ccnc(NCc2cc3n(n2)CCCN(C(=O)C2CCC2)C3)c1`, the cytotoxicity at 10 µM is -135%.

`CCOc1ccccc1CC(=O)N1CCCC(c2ncc[nH]2)C1` (configuration not stated): the cytotoxicity at 10 µM was -2.65%.

In the case of `CC(CC(F)(F)F)NCc1ccccc1-n1ccnc1` (configuration not stated), the cytotoxicity at 10 µM was determined as 3.15%.

Turning to `O=C1OCCN1CCNc1ncc2c(n1)CCN2c1ccccc1`, the cytotoxicity at 10 µM is -4.95%.

Consider `CCn1ncnc1C1CC(=O)NCc2nc(N3CCOCC3)sc21` (configuration not stated), for which the cytotoxicity at 10 µM was found to be 3.94%.

Turning to `N#Cc1cccc(NC(=O)N2CCC3(CCC(=O)N(C4CC4)C3)CC2)c1`, the cytotoxicity at 10 µM worked out at 3.9%.

Regarding `Cc1c[nH]c(CN2CCOC(c3ccc(Cl)c(Cl)c3)C2)c(C)c1=O` (configuration not stated), the cytotoxicity at 10 µM is 17.7%.

As for `CC(=O)N[C@@H]1CN(Cc2ccccc2-n2cccn2)C[C@H]1C(C)C`, the cytotoxicity at 10 µM is 8.67%.

Turning to `Cc1ncc(C(=O)NCCOc2ccccc2F)c(C)n1`, the cytotoxicity at 10 µM is 24.8%.

As to `O=C(c1cccnc1SC/C=C/c1ccccc1)N1CCOCC(O)C1` (configuration not stated), the cytotoxicity at 10 µM was -2.42%.

For the compound `O=C(NCCN1CCCCC1)c1ccn(-c2ccccc2)n1`, the cytotoxicity at 10 µM is 7.53%.

For the compound `Cc1cnn(C2CCCN(C(=O)c3ccc(N4CCCC4)nc3)C2)c1` (configuration not stated), the cytotoxicity at 10 µM was -4.77%.

Turning to `CCc1ncncc1C(=O)N1CCCN(Cc2ccc(C#N)cc2)CC1`, the cytotoxicity at 10 µM was -2.91%.

With `CCC(C)(C)NC(=O)CN1C=Nc2ccccc2S1(=O)=O`, the cytotoxicity at 10 µM was -4.47%.

For `CC(C)c1nccn1C1CCCN(C(=O)CN(C)C2CC2)C1` (configuration not stated), the cytotoxicity at 10 µM is -4.3%.

Consider `CCc1nc2n(n1)CC(NCc1nc(Cc3ccccc3)no1)CC2` (configuration not stated), for which the cytotoxicity at 10 µM was determined as 1.06%.

Take `O=C(c1ccc2c(c1)CCCC2)N1CCCC(n2cncn2)C1` (configuration not stated): the cytotoxicity at 10 µM is -8.51%.

For `Cc1nccn1C1CCCN(C(=O)c2cccc(S(C)(=O)=O)c2)C1` (configuration not stated), the cytotoxicity at 10 µM is -11.6%.

As for `CC(C)CCN(C(=O)c1ccc(-n2ncc(C#N)c2N)cc1)C1CC1`, the cytotoxicity at 10 µM was -23.6%.

Take `c1cnnc(N2CCCC2CNCc2cccs2)c1` (configuration not stated): the cytotoxicity at 10 µM is -9.61%.

Regarding `CCn1ccnc1CN1CCCN(C(=O)Cc2csc(C)n2)CC1`, the cytotoxicity at 10 µM is -2.12%.

Regarding `COc1ccccc1C(=O)N(C)C1CCN(c2ccccn2)CC1`, the cytotoxicity at 10 µM was -15.4%.

As to `CC(C)c1nnc(CNC2CCCN(Cc3noc(C4CC4)n3)C2)o1` (configuration not stated), the cytotoxicity at 10 µM was -5.62%.

Consider `CCN1CCN(C(=O)CCc2c(C)noc2Cl)CC1`, for which the cytotoxicity at 10 µM is -4.37%.

For the compound `O=C(CC1CCCO1)NCc1ccccc1Cn1cncn1` (configuration not stated), the cytotoxicity at 10 µM was -2.55%.

In the case of `OC1CCCN(Cc2ccnc(-c3cccnc3)n2)C1` (configuration not stated), the cytotoxicity at 10 µM worked out at 14%.

Turning to `CCOCC1CN(CCOc2ccc(Cl)cc2)Cc2c1cnn2C` (configuration not stated), the cytotoxicity at 10 µM is -109%.

As for `O=C([C@H]1CC[C@@H]2[C@@H](CCN2Cc2nccs2)O1)N1CCCCO1`, the cytotoxicity at 10 µM was 6.85%.

For `Cc1ccccc1CN1CC[C@H]2C[C@H](C(=O)N(C)C)O[C@H]2C1`, the cytotoxicity at 10 µM amounted to 4.36%.

Regarding `O=C(C[C@@H]1COC[C@H]2CN(Cc3cccnc3)C[C@@H]12)N1CCOCC1`, the cytotoxicity at 10 µM is -3.35%.

For `O=C1[C@H]2CN(c3ncccn3)C[C@H]2CN1CCN1CCCC1`, the cytotoxicity at 10 µM stood at 2.2%.

Turning to `Cc1ccc2c(c1)C1(CC2)CCN(CC(=O)O)CC1`, the cytotoxicity at 10 µM was found to be 0.806%.

On to `CN1CCc2onc(CNc3ncccn3)c2C1`, for which the cytotoxicity at 10 µM came out at 1.58%.

In the case of `COC1COC2(CCN(Cc3ccc(Cl)cc3)CC2)C1` (configuration not stated), the cytotoxicity at 10 µM is 2.2%.

With `COCCN1CCC(c2nc3ccc(NC(C)C)cn3n2)CC1`, the cytotoxicity at 10 µM was -5.26%.
